Activity calls are given as the source filed them. The calls are words filed in the database; no cut-off is given here.
Assays:
Rattus norvegicus [1] = species on record: Rattus norvegicus; experiment: Positive allosteric modulation of rat brain AMPA receptor assessed as potentiation of 2 fold of (S)-AMPA-induced current amplitude by FlipR method
Procedure, shortened: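 Primary neuron cultures from rat embryonic cortex were stimulated with 300 μM AMPA. Membrane depolarization was read with a fluorescent membrane-potential dye in an imaging plate reader. Reported value is the drug concentration doubling the AMPA-induced fluorescence; n = 3, mean ± SEM (some n = 2).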

Rattus norvegicus [2] = species on record: Rattus norvegicus; experiment: Positive allosteric modulation of rat cortex AMPA receptor expressed in Xenopus laevis oocytes assessed as concentration required to 2 fold potentiation of (S)-AMPA-induced current amplitude by voltage clamp technique; assay type: cell-based
Procedure, shortened: (§1)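 Two-electrode voltage clamp at room temperature on Xenopus laevis oocytes expressing rat cortex poly(A+) mRNA, using 10 μM (S)-AMPA. Oocytes were pre-screened with 100 μM S22286, applied 45 s before, 30 s during and 30 s after AMPA; those with under 130-fold potentiation were excluded. Read-outs were drug concentrations for 2-fold or 5-fold current increase, EC50, and maximal effect as % of the AMPA current; n ≥ 3.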

Rattus norvegicus [3] = species on record: Rattus norvegicus; experiment: Positive allosteric modulation of rat cortex AMPA receptor expressed in Xenopus laevis oocytes assessed as potentiation of (S)-AMPA-induced current amplitude at 10 uM by voltage clamp technique relative to (S)-AMPA; assay type: cell-based; procedure, shortened: as §1
Rattus norvegicus [4] = species on record: Rattus norvegicus; experiment: Positive allosteric modulation of AMPA receptor in rat hippocampal CA1 region assessed as potentiation of AMPA-induced excitatory postsynaptic field potential amplitude in CA1 region at 10 uM relative to basal value; assay type: tissue-based; conditions: Hippocampus
Procedure, shortened: (§2)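 Rat hippocampal slices were perfused with medium containing 1.2 mM Mg2+. EPSfPs were evoked in CA1 by Schaffer collateral stimulation, with compound at 10 μM. Area, amplitude and half-width were each normalized to the pre-application value (100%); n = 3.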

Mus musculus [5] = experiment: Acute toxicity in mouse assessed as convulsion followed by apathy at 30 mg/kg, po; assay type: organism-based; parameters: dose 30 mg/kg, route oral; conditions: in vivo
Procedure, shortened: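 Irwin screen for acute neurotoxicity in mice: single oral dose of 30 mg/kg, then behavioural and physiological state recorded (convulsions, apathy, body temperature). Five animals per compound.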

Rattus norvegicus [6] = species on record: Rattus norvegicus; experiment: Positive allosteric modulation of AMPA receptor in rat hippocampal CA1 region assessed as potentiation of AMPA-induced excitatory postsynaptic field potential area in CA1 region at 10 uM relative to basal value; assay type: tissue-based; conditions: Hippocampus; procedure, shortened: as §2
Mus musculus [7] = experiment: Toxicity in mouse assessed as hypothermia at 30 mg/kg, po; assay type: organism-based; parameters: dose 30 mg/kg, route oral; conditions: in vivo
Procedure, shortened: (§3)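 Irwin test in mice: a single oral dose of 30 mg/kg, five animals per compound. Behavioural and physiological changes were recorded, including body temperature at 30 min post-dose.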

Rattus norvegicus [8] = species on record: Rattus norvegicus; experiment: Positive allosteric modulation of AMPA receptor in rat hippocampal CA1 region assessed as potentiation of AMPA-induced excitatory postsynaptic field potential half-width in CA1 region at 10 uM relative to basal value; assay type: tissue-based; conditions: Hippocampus; procedure, shortened: as §2
Mus musculus [9] = experiment: Toxicity in mouse assessed as reduction in body temperature at 30 mg/kg, ip; assay type: organism-based; parameters: dose 30 mg/kg, route intraperitoneal; conditions: in vivo
Rattus norvegicus [10] = species on record: Rattus norvegicus; experiment: Positive allosteric modulation of rat cortex AMPA receptor expressed in Xenopus laevis oocytes assessed as concentration required to 5 fold potentiation of (S)-AMPA-induced current amplitude by voltage clamp technique; assay type: cell-based; procedure, shortened: as §1
[11] = Positive allosteric modulation of rat cortex AMPA receptor expressed in Xenopus laevis oocytes assessed as potentiation of (S)-AMPA-induced current amplitude by voltage clamp technique; assay type: cell-based; procedure, shortened: as §1
Rattus norvegicus [12] = species on record: Rattus norvegicus; experiment: Positive allosteric modulation of AMPA receptor in Wistar rat hippocampus assessed as potentiation of (S)-AMPA-induced [3H]-NA release at 300 uM relative to (S)-AMPA
Procedure, shortened: (§4)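 Transverse hippocampal slices (300 μm) were loaded with [3H]noradrenaline ([…]) for 30 min at 37 °C, rinsed, then superfused with Krebs buffer, (S)-AMPA, or (S)-AMPA plus compound. Superfusate was collected in 5 min fractions and counted by scintillation. Fractional release was normalized to total radioactivity in all fractions plus tissue. Compound alone was compared with basal DMSO release, and co-application with (S)-AMPA alone (100%).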

Mus musculus [13] = experiment: Toxicity in mouse assessed as hypothermia at 30 mg/kg, po after 30 mins; assay type: organism-based; parameters: dose 30 mg/kg, route oral; conditions: in vivo, 0.5 h; procedure, shortened: as §3
Rattus norvegicus [14] = experiment: Positive allosteric modulation of AMPA receptor in Wistar rat dentate gyrus assessed as increase in tetanus-induced field excitatory postsynaptic potential amplitude at 30 mg/kg, ip administered 1 hr prior to tetanus challenge measured after 3 hrs relative to vehicle-treated control; assay type: functional, organism-based; parameters: dose 30 mg/kg
Procedure, shortened: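 Anaesthetised Wistar rats, 30 mg/kg ip. Field EPSPs recorded in hippocampal dentate gyrus, each amplitude the average of four stimuli. Values normalised to the mean of the 1 h baseline before injection, taken as 100%. LTP induced by tetanic stimulation 1 h after injection, then EPSPs followed for 3 h.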

Rattus norvegicus [15] = species on record: Rattus norvegicus; experiment: Agonist activity at AMPA receptor in Wistar rat hippocampus assessed as [3H]-NA release at 300 uM relative to control; procedure, shortened: as §4
Mus musculus [16] = experiment: Cognitive enhancing effect in CD-1 mouse assessed as recognition of familiar object at 0.3 to 1 mg/kg, po after 1 hr by object recognition test; assay type: functional, organism-based
Procedure, shortened: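 Three-session object recognition test in CD1 mice, with a 24 h interval between sessions. Dosing was oral, 1 h before each session. Read-out was a discrimination index: exploration time of the new object minus that of the familiar object in the last session. n = 13; one-way ANOVA versus control.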

Rattus norvegicus [17] = experiment: Positive allosteric modulation of AMPA receptor in Wistar rat dentate gyrus assessed as increase in field excitatory postsynaptic potential amplitude at 30 mg/kg, ip after 1 hr; assay type: functional, organism-based; parameters: dose 30 mg/kg
Procedure, shortened: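 Anesthetized Wistar rats received 30 mg/kg ip. EPSfPs were recorded in the hippocampal dentate gyrus, with amplitude averaged over four stimuli. Values were normalized to the mean response during the 1 h baseline before injection (100%). One hour after injection, LTP was induced by tetanic stimulation and EPSfPs were followed for 3 h.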

Compound | Activity (Rattus norvegicus [1]) [µM] | Activity (Rattus norvegicus [2]) [µM] | Emax (Rattus norvegicus [3]) [%] | other results
O=S1(=O)N=CN(CC(F)F)c2cc(Cl)sc21 | 100 | – | – | –
CCN1C=NS(=O)(=O)c2cc(Cl)sc21 | > 100 | – | – | –
CC(C)N1CNS(=O)(=O)c2sc(Cl)cc21 | 9.55 | 4.2 | 217 | –
O=S1(=O)N=CN(CC(F)F)c2c(Cl)sc(Cl)c21 | > 100 | – | – | –
CCN1CNS(=O)(=O)c2c(Cl)sc(Cl)c21 | > 55 | 71 | > 955 | –
CCCN1C=NS(=O)(=O)c2c(Cl)sc(Cl)c21 | > 100 | – | – | –
CN1C=NS(=O)(=O)c2sc(Cl)cc21 | > 100 | > 166 | – | –
O=S1(=O)NCN(CCF)c2cc(Cl)sc21 | 3.32 | 2 | 5600 | Activity (Rattus norvegicus [4]): 33.7%; Activity (Mus musculus [5]): Toxic; Activity (Rattus norvegicus [6]): 9.3%
O=S1(=O)NCN(CC(F)F)c2c(Cl)sc(Cl)c21 | > 100 | 235 | > 227 | –
O=S1(=O)NCNc2c(Cl)sc(Cl)c21 | > 100 | 72 | > 973 | –
O=S1(=O)N=CN(CF)c2cc(Cl)sc21 | > 100 | – | – | –
CCCN1CNS(=O)(=O)c2c(Cl)sc(Cl)c21 | > 100 | > 300 | > 126 | –
O=S1(=O)NCN(CC(F)F)c2cc(Cl)sc21 | 2.9 | 1.6 | 2560 | Activity (Rattus norvegicus [4]): 15.3%; Activity (Mus musculus [7]): 60%; Activity (Rattus norvegicus [8]): 14.3%; Activity (Rattus norvegicus [6]): 22.7%
CCCN1CNS(=O)(=O)c2sc(Cl)cc21 | 25.1 | 15 | 2090 | –
CC(C)N1C=NS(=O)(=O)c2sc(Cl)cc21 | > 100 | > 100 | > 277 | –
O=S1(=O)NCNc2cc(Cl)sc21 | > 100 | 216 | 253 | –
O=S1(=O)N=CN(CCF)c2c(Cl)sc(Cl)c21 | 20.3 | 26.5 | > 2330 | –
O=S1(=O)N=CN(CCCF)c2cc(Cl)sc21 | 100 | > 300 | 107 | –
CCCN1C=NS(=O)(=O)c2sc(Cl)cc21 | > 100 | – | 2070 | T (Mus musculus [9]): 4.6 °C
O=S1(=O)NCN(CCCF)c2cc(Cl)sc21 | > 45.7 | 12 | > 3780 | –
O=S1(=O)NCN(CCF)c2c(Cl)sc(Cl)c21 | > 100 | 113 | > 485 | –
O=S1(=O)N=CN(CCF)c2cc(Cl)sc21 | > 100 | > 300 | 204 | –
CCN1CNS(=O)(=O)c2sc(Cl)cc21 | – | 3.6 | 2270 | Activity (Rattus norvegicus [10]): 18.5 µM; EC50 [11]: 9.2 µM
CN1CNS(=O)(=O)c2sc(Cl)cc21 | – | 36 | > 462 | –
CN1C=NS(=O)(=O)c2c(Cl)sc(Cl)c21 | – | 81 | > 413 | –
O=S1(=O)N=CNc2c(Cl)sc(Cl)c21 | – | > 100 | – | –
CN1CNS(=O)(=O)c2c(Cl)sc(Cl)c21 | – | 5.4 | 2920 | –
CCN1C=NS(=O)(=O)c2sc(Cl)cc21 | > 100 | 172 | > 175 | –
CCN1C=NS(=O)(=O)c2c(Cl)sc(Cl)c21 | – | 42 | > 1000 | –
CCN1CNS(=O)(=O)c2cc(Cl)sc21 | 10.4 | 4.4 | 2830 | Activity (Rattus norvegicus [12]): 281%; Activity (Rattus norvegicus [4]): 3.7%; Activity (Rattus norvegicus [10]): 24 µM; Activity (Mus musculus [13]): Non-toxic; Activity (Rattus norvegicus [8]): 11.7%; Activity (Rattus norvegicus [14]): Active; EC50 [11]: 11 µM; Activity (Rattus norvegicus [15]): 34%; Activity (Rattus norvegicus [6]): 18.3%; Activity (Mus musculus [16]): Active; Activity (Rattus norvegicus [17]): Active

— ChEMBL document CHEMBL3085641, “Development of thiophenic analogues of benzothiadiazine dioxides as new powerful potentiators of 2-amino-3-(3-hydroxy-5-methylisoxazol-4-yl)propionic acid (AMPA) receptors” (J Med Chem, 2013)
